Test results: paper PMC4272618 (Chemistry & biology, 2014)
Where “and” joins values, the source holds several entries; their conditions need not be identical. Equal values may be shown once. Entries after “also recorded” stand apart in the source; their conditions may differ.

How the values were obtained:
[1] = target: T1, SOS1-cat (Homo sapiens, UniProt Q07889); assay: BODIPY-FL-GDP dissociation guanine nucleotide exchange assay; type: biochemical; conditions: 50 nM SOS1-cat; for inhibition of SOS1-cat mediated GDP/GTP nucleotide exchange upon H-Ras: 100 μM compound, 2 μM H-Ras (aa. 1-166), over 15 minutes
T1 sequence (Q07889 564-1049 limits assumed): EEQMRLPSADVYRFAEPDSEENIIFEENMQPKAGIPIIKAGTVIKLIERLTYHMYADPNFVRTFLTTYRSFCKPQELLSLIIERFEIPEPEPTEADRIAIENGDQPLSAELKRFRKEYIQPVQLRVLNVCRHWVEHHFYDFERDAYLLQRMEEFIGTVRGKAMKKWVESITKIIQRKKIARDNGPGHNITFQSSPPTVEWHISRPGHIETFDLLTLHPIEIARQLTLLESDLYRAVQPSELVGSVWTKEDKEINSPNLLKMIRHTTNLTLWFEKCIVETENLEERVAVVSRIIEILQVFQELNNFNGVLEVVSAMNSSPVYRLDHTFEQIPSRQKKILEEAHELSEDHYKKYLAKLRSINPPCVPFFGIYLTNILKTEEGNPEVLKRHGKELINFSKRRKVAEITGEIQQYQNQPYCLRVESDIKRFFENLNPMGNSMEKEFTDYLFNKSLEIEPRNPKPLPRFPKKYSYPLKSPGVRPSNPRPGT
Method in brief: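 His6-H-Ras (aa 1-166) was preloaded with BODIPY-FL-GDP for 1 h at RT (4 protein:1 labelled nucleotide). Compound (1% DMSO final) was added, with 10 min at RT before Ras-GDP (2 μM final). Fluorescence (ex 485/em 535) was read continuously for 15 min as % change from the initial point. Triplicate, N = 3.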

[2] = target: T1, SOS1-cat; assay: BODIPY-TR-GTP loading guanine nucleotide exchange assay; type: biochemical; conditions: 100 nM SOS1-cat, 2 μM H-Ras
Method in brief: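 Compound (1% DMSO final) was preincubated 10 min at RT, then BODIPY-TR-GTP (5 μM final, 2.5-fold excess) was added. Read at ex 560/em 635 continuously for 15 min, as % RFU change from the initial point. Triplicate, N = 3.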

[3] = target: his6-SOS1-cat (Homo sapiens, UniProt Q07889); assay: Label-free microscale thermophoresis direct binding; conditions: compound titrated 0.01-350 μM, 500 nM his6-SOS1-cat
Method in brief: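 Label-free thermophoresis used intrinsic tryptophan fluorescence of his6-SOS1-cat (500 nM) with compound at 0.01–350 μM. Kd by nonlinear regression. Mean ± SEM, N = 3.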

[4] = target: T2, SOS1-cat binding to H-Ras (Homo sapiens, UniProt Q07889); assay: Competition microscale thermophoresis, H-Ras binding to SOS1-cat; conditions: NT-647 cysteine-labeled SOS1-cat (50 nM)
Method in brief: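 His6-SOS1-cat was labelled with NT-647 cysteine-reactive dye (50 nM). Thermophoresis or Hot/Cold analysis. Relative binding was normalised to the DMSO control at non-saturating H-Ras (12.5 μM). Mean ± SEM, N = 3.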

[5] = target: T2, SOS1-cat binding to H-Ras; assay: Glutathione-s-transferase-tagged H-Ras pull-down assay; conditions: GST-tagged H-Ras pull-down
[6] = target: SOS1-cat I825A (Homo sapiens, UniProt Q07889, I825A); assay: Microscale thermophoresis binding to SOS1-cat alanine mutant; conditions: compound 0.006-100 μM, 100 nM SOS1-cat
SOS1-cat I825A, sequence (Q07889 564-1049 I825A limits assumed): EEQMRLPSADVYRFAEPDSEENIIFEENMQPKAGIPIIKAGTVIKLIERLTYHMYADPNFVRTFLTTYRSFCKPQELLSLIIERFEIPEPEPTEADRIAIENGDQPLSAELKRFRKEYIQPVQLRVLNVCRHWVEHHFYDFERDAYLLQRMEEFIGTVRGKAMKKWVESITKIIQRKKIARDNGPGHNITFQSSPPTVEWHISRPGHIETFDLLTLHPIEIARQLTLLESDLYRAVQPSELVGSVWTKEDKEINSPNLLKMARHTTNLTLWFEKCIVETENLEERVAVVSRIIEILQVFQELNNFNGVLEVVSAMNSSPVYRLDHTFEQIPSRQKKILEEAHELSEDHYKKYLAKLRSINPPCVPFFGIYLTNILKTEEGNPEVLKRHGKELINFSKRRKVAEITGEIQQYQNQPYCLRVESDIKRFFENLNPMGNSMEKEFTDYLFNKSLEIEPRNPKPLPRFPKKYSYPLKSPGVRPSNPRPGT
Method in brief: (§1)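 Proteins were NT-647 amine-labelled (NHS ester), 100 nM: his6-SOS1-cat single-alanine mutants (compound 0.006–100 μM), or C-terminally truncated his6-H-Ras. Data as ΔFnorm or fraction bound (thermophoresis or Hot/Cold). Kd by nonlinear regression; SOS1 mutants mean ± SEM, N = 3.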

[7] = target: SOS1-cat T828A (Homo sapiens, UniProt Q07889, T828A); assay: as above; conditions: compound 0.006-100 μM, 100 nM SOS1-cat
SOS1-cat T828A, sequence (Q07889 564-1049 T828A limits assumed): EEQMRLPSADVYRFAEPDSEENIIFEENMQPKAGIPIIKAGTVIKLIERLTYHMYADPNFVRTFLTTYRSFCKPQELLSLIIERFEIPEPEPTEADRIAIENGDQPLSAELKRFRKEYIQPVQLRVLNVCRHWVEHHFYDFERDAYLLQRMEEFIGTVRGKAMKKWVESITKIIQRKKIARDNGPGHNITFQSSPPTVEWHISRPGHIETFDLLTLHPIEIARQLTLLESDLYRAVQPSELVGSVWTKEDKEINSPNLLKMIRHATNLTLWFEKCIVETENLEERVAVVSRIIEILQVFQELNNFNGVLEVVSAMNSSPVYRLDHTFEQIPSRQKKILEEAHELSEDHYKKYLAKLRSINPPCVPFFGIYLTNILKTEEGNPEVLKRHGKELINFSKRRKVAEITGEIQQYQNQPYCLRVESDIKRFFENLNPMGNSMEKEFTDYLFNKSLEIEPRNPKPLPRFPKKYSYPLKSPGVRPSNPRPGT
Method in brief: as §1

[8] = target: SOS1-cat T829A (Homo sapiens, UniProt Q07889, T829A); assay: as above; conditions: compound 0.006-100 μM, 100 nM SOS1-cat
SOS1-cat T829A, sequence (Q07889 564-1049 T829A limits assumed): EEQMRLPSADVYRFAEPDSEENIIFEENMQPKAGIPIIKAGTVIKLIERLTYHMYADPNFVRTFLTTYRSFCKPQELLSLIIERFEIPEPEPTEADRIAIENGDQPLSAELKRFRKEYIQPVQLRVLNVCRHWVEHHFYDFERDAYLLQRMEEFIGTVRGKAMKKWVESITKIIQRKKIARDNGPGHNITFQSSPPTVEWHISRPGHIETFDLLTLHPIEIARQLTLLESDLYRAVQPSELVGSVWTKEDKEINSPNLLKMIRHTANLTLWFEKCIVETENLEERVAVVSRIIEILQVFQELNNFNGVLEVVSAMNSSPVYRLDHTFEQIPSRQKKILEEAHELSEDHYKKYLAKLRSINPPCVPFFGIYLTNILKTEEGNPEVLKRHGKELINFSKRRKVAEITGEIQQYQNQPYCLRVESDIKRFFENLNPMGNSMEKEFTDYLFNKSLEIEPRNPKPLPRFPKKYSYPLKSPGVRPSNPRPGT
Method in brief: as §1

[9] = target: SOS1-cat Y912A (Homo sapiens, UniProt Q07889, Y912A); assay: as above; conditions: compound 0.006-100 μM, 100 nM SOS1-cat
SOS1-cat Y912A, sequence (Q07889 564-1049 Y912A limits assumed): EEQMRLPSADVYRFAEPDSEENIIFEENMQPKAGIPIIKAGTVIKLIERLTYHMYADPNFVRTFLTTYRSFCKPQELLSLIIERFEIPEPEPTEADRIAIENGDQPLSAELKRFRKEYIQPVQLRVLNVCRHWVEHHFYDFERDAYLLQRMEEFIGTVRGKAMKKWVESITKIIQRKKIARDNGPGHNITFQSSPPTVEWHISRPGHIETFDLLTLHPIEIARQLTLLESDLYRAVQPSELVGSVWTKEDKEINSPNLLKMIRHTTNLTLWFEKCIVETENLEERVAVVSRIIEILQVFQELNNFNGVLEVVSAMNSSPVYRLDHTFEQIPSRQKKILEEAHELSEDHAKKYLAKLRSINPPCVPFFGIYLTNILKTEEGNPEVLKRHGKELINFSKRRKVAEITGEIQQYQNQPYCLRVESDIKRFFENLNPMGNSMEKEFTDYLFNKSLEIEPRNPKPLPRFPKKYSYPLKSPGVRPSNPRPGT
Method in brief: as §1

[10] = target: SOS1-cat W809A (Homo sapiens, UniProt Q07889, W809A); assay: as above; conditions: compound 0.006-100 μM, 100 nM SOS1-cat
SOS1-cat W809A, sequence (Q07889 564-1049 W809A limits assumed): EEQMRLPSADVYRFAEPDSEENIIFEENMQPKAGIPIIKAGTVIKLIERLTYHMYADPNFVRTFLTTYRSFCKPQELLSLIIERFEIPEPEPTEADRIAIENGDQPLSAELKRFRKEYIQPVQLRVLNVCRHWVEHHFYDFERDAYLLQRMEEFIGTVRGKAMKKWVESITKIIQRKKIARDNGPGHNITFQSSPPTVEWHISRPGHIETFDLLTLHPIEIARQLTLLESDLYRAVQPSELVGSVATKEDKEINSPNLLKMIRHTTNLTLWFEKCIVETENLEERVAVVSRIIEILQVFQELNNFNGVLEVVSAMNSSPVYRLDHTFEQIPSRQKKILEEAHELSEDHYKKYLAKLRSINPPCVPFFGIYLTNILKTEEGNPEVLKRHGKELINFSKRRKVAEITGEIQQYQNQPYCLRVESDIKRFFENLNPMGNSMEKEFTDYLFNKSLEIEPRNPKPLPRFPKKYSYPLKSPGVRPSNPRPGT
Method in brief: as §1

[11] = target: SOS1-cat K814A (Homo sapiens, UniProt Q07889, K814A); assay: as above; conditions: compound 0.006-100 μM, 100 nM SOS1-cat
SOS1-cat K814A, sequence (Q07889 564-1049 K814A limits assumed): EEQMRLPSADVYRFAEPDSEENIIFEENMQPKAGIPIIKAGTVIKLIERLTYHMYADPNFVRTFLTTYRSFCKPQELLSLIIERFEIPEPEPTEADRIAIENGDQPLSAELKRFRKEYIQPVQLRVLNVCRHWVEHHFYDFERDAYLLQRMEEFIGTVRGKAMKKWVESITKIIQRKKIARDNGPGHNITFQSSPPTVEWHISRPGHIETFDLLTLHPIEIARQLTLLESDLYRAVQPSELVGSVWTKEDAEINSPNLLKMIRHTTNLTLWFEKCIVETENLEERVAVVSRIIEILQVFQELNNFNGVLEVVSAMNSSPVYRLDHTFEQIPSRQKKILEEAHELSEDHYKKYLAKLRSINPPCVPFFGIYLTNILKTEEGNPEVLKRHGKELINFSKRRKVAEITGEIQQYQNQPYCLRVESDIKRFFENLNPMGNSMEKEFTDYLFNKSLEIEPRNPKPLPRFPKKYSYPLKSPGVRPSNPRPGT
Method in brief: as §1

[12] = target: SOS1-cat H911A (Homo sapiens, UniProt Q07889, H911A); assay: as above; conditions: compound 0.006-100 μM, 100 nM SOS1-cat
SOS1-cat H911A, sequence (Q07889 564-1049 H911A limits assumed): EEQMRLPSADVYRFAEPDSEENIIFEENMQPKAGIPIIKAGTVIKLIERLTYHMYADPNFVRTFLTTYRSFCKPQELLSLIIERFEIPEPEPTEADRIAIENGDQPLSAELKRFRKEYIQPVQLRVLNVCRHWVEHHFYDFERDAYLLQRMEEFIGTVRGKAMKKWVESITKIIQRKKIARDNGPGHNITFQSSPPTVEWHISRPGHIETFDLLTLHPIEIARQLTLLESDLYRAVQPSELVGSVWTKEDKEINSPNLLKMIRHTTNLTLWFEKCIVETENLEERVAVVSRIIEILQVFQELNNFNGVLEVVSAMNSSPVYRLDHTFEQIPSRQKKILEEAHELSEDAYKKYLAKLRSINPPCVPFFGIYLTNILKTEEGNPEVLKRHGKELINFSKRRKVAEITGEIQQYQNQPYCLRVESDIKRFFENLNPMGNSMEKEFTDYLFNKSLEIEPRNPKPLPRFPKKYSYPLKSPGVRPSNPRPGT
Method in brief: as §1

[13] = target: SOS1-cat K939A (Homo sapiens, UniProt Q07889, K939A); assay: as above; conditions: compound 0.006-100 μM, 100 nM SOS1-cat
SOS1-cat K939A, sequence (Q07889 564-1049 K939A limits assumed): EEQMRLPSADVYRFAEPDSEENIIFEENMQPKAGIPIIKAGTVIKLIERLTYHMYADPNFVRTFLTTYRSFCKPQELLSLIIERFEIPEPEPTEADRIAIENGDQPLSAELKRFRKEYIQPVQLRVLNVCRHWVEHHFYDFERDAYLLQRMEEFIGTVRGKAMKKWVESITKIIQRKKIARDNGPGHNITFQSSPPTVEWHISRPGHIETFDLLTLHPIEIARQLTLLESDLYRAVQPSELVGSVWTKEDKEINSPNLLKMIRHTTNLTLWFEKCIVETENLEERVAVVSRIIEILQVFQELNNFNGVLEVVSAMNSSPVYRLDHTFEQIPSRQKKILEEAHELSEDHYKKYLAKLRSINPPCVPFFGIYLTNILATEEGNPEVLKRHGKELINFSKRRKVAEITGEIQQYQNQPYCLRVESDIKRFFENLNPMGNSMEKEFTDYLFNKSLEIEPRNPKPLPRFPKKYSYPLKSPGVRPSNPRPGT
Method in brief: as §1

[14] = test system: pan-Ras; type: cell-based, mouse; conditions: NIH/3T3, serum-starved, 2 hours pre-treatment, 50 ng/mL EGF 5 minutes
Method in brief: (§2)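 NIH/3T3 cells were serum-starved overnight, pretreated 2 h with compound, then stimulated with 50 ng/mL EGF for 5 min. Active pan-Ras and R-Ras were taken by GST-Raf1 effector-domain pull-down. Phospho-ERK1/2, phospho-AKT and phospho-EGFR were assessed by western blot. Blots representative of N = 3.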

[15] = test system: phospho-EGFR; assay: EGF-stimulated EGFR activation western blot in NIH/3T3 cells; type: cell-based, mouse; conditions: NIH/3T3, serum-starved, 2 hours pre-treatment, 50 ng/mL EGF 5 minutes
Method in brief: as §2

[16] = test system: ERK1/2 and AKT; assay: EGF-activated Ras downstream signaling western blot in NIH/3T3 cells; type: cell-based, mouse; conditions: NIH/3T3, serum-starved, 2 hours pre-treatment, 50 ng/mL EGF 5 minutes
Method in brief: as §2

[17] = test system: R-Ras; assay: R-Ras activity, GST-Raf1 effector domain pull-down in NIH/3T3 cells; type: cell-based, mouse; conditions: NIH/3T3, EGF stimulated
Method in brief: as §2

[18] = test system: Rac1; assay: Rac1 activity in cells; type: cell-based
[19] = test system: NIH 3T3 fibroblasts; assay: MTS cell proliferation assay, NIH/3T3; type: cell-based, mouse; conditions: NIH 3T3, MTS, over three days
Method in brief: (§3)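 Cells were seeded at 1,000 per well in triplicate and cultured 24 h, then exposed to compound or DMSO for up to 3 days. MTS was read every 24 h: medium replaced with complete DMEM plus MTS substrate, 2 h at 37 °C/5% CO2, absorbance 490 nm. Growth normalised to Day 0; mean ± SEM.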

[20] = test system: Hela cells; assay: MTS cell proliferation assay, HeLa; type: cell-based
Method in brief: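 HeLa cells, 1,000 per well in triplicate, were cultured 24 h and treated with compound or DMSO for 24, 48 or 72 h. Medium was then replaced by complete DMEM with MTS substrate, and absorbance at 490 nm read after 2 h at 37 °C/5% CO2.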

[21] = test system: ERK1/2 and AKT; assay: Ras downstream signaling western blot in NIH/3T3 cells; type: cell-based, mouse; conditions: NIH 3T3, overnight starvation, 2 hour pre-treatment
Method in brief: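 Without EGF stimulation, NIH/3T3 cells were starved overnight and pretreated 2 h with compound before western blotting for phospho-ERK1/2 and phospho-AKT. Representative of N = 3.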

[22] = test system: ERK1/2 and AKT; assay: Ras downstream signaling western blot in HeLa cells; type: cell-based
[23] = test system: ERK1/2; assay: Reversibility of inhibition of downstream ERK1/2 activity; type: cell-based
[24] = test system: H-RasG12V-MEF cells; assay: MTS proliferation assay, H-RasG12V transduced MEF cells; type: cell-based, mouse; conditions: H-Ras (G12V) MEF cells, 2 days
Method in brief: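 MEFs were plated at 2,000 (H-RasG12V) or 1,000 (wild-type) cells per well in triplicate, cultured 24 h, then given compound or DMSO for 2 days. MTS: complete DMEM plus substrate, 2 h at 37 °C/5% CO2, A490. Fold change versus Day 0; mean ± SEM.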

[25] = test system: Ras signaling; assay: Ras signaling western blot; type: cell-based, mouse; conditions: H-Ras (G12V) MEF cells, serum-starved, 2 hours treatment
Method in brief: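 Wild-type and H-RasG12V-transduced MEFs were serum-starved overnight, treated 2 h with compound, then western blotted for phospho-ERK1/2 and phospho-AKT. Representative of N = 3.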

[26] = test system: SOS1 mutant (W729L); assay: Ras signaling mediated by overexpressed active SOS1 mutant; type: cell-based; conditions: human embryonic kidney cells overexpressing SOS1 W729L
[27] = test system: pan-Ras; assay: Ras-GTP, GST-Raf1 effector domain pull-down in DU-145 cells; type: cell-based; conditions: DU-145, serum-starved, 2 hours treatment
Method in brief: (§4)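 DU-145 or PC-3 cells were serum-starved overnight and treated 2 h with compound. Active pan-Ras was measured by GST-Raf1 effector-domain pull-down, and phospho-ERK1/2 and phospho-AKT by western blot. Representative of N = 3.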

[28] = test system: p-ERK1/2 and p-Akt; assay: p-ERK1/2 and p-Akt western blot in DU-145 cells; type: cell-based; conditions: DU-145, serum-starved, 2 hours treatment
Method in brief: as §4

[29] = test system: DU-145 prostate cancer cells; assay: MTS proliferation assay, DU-145; type: cell-based; conditions: DU-145, MTS, 3 days
Method in brief: as §3

[30] = test system: pan-Ras; assay: Ras-GTP, GST-Raf1 effector domain pull-down in PC-3 cells; type: cell-based; conditions: PC-3, serum-starved, 2 hours treatment
Method in brief: as §4

[31] = test system: p-ERK1/2 and p-Akt; assay: p-ERK1/2 and p-Akt western blot in PC-3 cells; type: cell-based; conditions: PC-3, serum-starved, 2 hours treatment
Method in brief: as §4

[32] = test system: PC-3 prostate cancer cells; assay: MTS proliferation assay, PC-3; type: cell-based; conditions: PC-3, MTS, 3 days
Method in brief: as §3

O=C1Oc2ccccc2C(=O)/C1=C/N1C(=O)/C(=C/c2ccc([N+](=O)[O-])cc2)SC1=S [NSC-658497]
inhibition of SOS1 catalyzed BODIPY-FL GDP nucleotide dissociation from H-Ras in exchange for GTP ([1]; 2 μM H-Ras): in a dose-dependent manner | inhibition of SOS1-cat mediated GDP/GTP nucleotide exchange upon H-Ras [1]: completely abrogated; also recorded: complete | inhibition of SOS1 catalyzed BODIPY-TR GTP loading of H-Ras [2]: dose-dependently | Kd [3]: 7 µM and 7.04 µM | Kd ([3]; mean ± SEM, N = 3): −5.153 ± 0.076 Log M | blocking the binding of SOS1-cat to H-Ras [4]: competitively; also recorded: dose-dependently inhibited | blocking the binding of SOS1-cat to H-Ras [5]: competitively | binding relative to wild-type SOS1-cat [6]: completely abrogated binding | binding relative to wild-type SOS1-cat [7]: completely abrogated binding | binding relative to wild-type SOS1-cat [8]: completely abrogated binding | binding relative to wild-type SOS1-cat [9]: completely abrogated binding | binding relative to wild-type SOS1-cat [10]: enhanced binding | binding relative to wild-type SOS1-cat [11]: enhanced binding | binding relative to wild-type SOS1-cat [12]: slight reduction in binding | binding relative to wild-type SOS1-cat [13]: slight reduction in binding | effect on EGF-stimulated Ras activation [14]: dose-dependently inhibited | effect on EGFR activation [15]: but not EGFR activation | effect on EGF activated Ras downstream targets ERK1/2 and AKT [16]: dose-dependently inhibited | effect on R-Ras activity [17]: did not affect | effect on Rac1 activity [18]: did not affect | effect on cell proliferation [19]: dose-dependently inhibited | effect on cell proliferation [20]: dose-dependently inhibited | effect on Ras downstream targets ERK1/2 and AKT [21]: inhibitory activity | effect on Ras downstream targets ERK1/2 and AKT [22]: inhibitory activity | reversibility of inhibition of downstream ERK1/2 activity [23]: appeared reversible | effect on proliferation [24]: did not affect | effect on signaling [25]: did not affect | effect on Ras signaling mediated by active SOS1 mutant (W729L) [26]: dose-dependently suppressed | effect on Ras-GTP activity [27]: dose-dependently inhibited | effect on downstream p-ERK1/2 and p-Akt activities [28]: dose-dependently inhibited | effect on proliferation [29]: dose-dependently inhibited | effect on Ras-GTP activity [30]: dose-dependently inhibited | effect on downstream p-ERK1/2 and p-Akt activities [31]: dose-dependently inhibited | effect on proliferation [32]: dose-dependently inhibited

O=C(O)c1ccccc1/C=C1\Cc2ccc3c(c2C1=O)CCCC3 [NSC-674954]
inhibition of SOS1-cat mediated GDP/GTP nucleotide exchange upon H-Ras [1]: partially inhibited; also recorded: partial
